The source of these data is ChEMBL document CHEMBL1136761 (J Med Chem, 2003).

For test [1], the target named is Monoamine transporters; serotonin & dopamine (Rattus norvegicus) (UniProt P31652+P23977). Kind of test: Ratio between affinities at the rat dopamine and serotonin transporters. The format is protein assay. In outline: (§1)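 Binding was measured by competition against [125I]RTI-55 at DAT and SERT, and affinities were reported as Ki values. The selectivity ratio is SERT Ki divided by DAT Ki. Other conditions follow a cited earlier method.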
Sequence of Monoamine transporters; serotonin & dopamine (Rattus norvegicus) (P23977 whole entry, looked up): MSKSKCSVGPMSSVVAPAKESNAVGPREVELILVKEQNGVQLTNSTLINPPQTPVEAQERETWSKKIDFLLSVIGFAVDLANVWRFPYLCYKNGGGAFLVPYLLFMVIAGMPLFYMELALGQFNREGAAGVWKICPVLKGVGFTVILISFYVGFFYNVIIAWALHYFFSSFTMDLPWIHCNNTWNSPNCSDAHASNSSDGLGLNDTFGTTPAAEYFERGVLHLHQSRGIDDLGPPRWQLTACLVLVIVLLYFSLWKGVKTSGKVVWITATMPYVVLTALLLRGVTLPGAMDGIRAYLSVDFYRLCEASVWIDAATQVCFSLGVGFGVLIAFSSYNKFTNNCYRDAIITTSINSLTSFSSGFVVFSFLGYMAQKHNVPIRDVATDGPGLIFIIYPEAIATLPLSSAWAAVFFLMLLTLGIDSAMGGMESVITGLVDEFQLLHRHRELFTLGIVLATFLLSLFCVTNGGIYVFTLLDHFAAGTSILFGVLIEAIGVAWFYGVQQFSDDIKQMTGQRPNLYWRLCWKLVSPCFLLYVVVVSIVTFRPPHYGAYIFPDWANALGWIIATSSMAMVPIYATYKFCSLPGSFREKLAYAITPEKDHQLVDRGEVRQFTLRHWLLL
Sequence of Monoamine transporters; serotonin & dopamine (Rattus norvegicus) (P31652 whole entry, looked up): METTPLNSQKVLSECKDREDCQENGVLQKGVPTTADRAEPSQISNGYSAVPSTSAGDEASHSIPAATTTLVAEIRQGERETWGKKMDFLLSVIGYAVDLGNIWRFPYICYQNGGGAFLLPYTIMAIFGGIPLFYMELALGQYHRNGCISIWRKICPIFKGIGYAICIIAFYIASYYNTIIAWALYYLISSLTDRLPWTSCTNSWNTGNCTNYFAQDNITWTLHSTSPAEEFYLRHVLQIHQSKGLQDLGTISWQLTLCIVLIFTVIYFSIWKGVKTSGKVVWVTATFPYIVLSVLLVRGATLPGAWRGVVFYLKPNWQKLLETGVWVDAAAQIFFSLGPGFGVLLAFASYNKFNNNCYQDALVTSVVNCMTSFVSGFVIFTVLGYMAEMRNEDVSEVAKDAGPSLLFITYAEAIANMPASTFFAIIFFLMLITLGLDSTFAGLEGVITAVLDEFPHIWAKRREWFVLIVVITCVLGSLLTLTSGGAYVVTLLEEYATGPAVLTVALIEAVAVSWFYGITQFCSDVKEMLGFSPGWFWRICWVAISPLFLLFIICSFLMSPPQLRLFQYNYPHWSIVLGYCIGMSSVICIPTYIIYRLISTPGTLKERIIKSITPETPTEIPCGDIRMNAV

Test [2] has as its target T1, Sodium-dependent dopamine transporter (Rattus norvegicus, UniProt P23977). Kind of test: Affinity at rat dopamine transporter using [125I]RTI-55 displacement. In outline: as §1
Test [3] has as its target T2, Sodium-dependent serotonin transporter (Rattus norvegicus, UniProt P31652). Kind of test: Affinity at rat serotonin transporter using [125I]RTI-55 displacement. In outline:
as §1

Test [4] has as its target T2, Sodium-dependent serotonin transporter. Briefly: Inhibition of [3H]5-HT uptake at the rat serotonin transporter.
The target in test [5] is Norepinephrine transporter (Rattus norvegicus, UniProt Q9WTR4). Briefly: Inhibition of [3H]norepinephrine uptake at the rat norepinephrine transporter.
Sequence of Norepinephrine transporter (Q9WTR4 whole entry): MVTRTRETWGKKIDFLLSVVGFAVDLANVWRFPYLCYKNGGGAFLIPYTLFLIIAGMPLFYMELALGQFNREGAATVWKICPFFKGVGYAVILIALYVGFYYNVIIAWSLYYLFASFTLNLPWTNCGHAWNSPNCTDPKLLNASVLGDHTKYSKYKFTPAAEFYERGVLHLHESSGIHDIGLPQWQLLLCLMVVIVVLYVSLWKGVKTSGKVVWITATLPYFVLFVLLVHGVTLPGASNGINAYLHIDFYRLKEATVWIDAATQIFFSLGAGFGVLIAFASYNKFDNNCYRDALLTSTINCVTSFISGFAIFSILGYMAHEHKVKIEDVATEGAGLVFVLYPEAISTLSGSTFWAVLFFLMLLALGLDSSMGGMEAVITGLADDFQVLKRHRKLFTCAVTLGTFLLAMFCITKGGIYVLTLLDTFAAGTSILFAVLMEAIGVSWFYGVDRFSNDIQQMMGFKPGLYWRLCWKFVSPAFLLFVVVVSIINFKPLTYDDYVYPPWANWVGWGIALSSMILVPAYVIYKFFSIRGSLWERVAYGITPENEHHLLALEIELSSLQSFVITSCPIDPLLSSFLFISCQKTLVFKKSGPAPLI
Test [6] addresses T1, Sodium-dependent dopamine transporter. Kind of test: Inhibition of [3H]dopamine uptake via rat dopamine transporter.
Test [7] is described as follows: Ratio between the inhibition of norepinephrine and dopamine uptake.
Test [8] can be described thus: Ratio between the inhibition of serotonin and dopamine uptake.

T2 sequence (P31652 whole entry): as the sequence (P31652 whole entry, looked up) above
T1 sequence (P23977 whole entry): as the sequence (P23977 whole entry, looked up) above

Broadly, the Ki is a measure of affinity in units of concentration, obtained from inhibition or displacement. Turning to `COc1ccc(CN2CCC(CCOC(c3ccc(F)cc3)c3ccc(F)cc3)CC2)cc1`, the Ratio in test [1] was 34. Also, the Ki was determined as 7.9 nM in test [2] and 266 nM in test [3].
For `COc1ccccc1CN1CCC(CCOC(c2ccc(F)cc2)c2ccc(F)cc2)CC1`, in that order: 4, 63 nM and 248 nM.
Consider `Cc1ccc(CN2CCC(CCOC(c3ccc(F)cc3)c3ccc(F)cc3)CC2)cc1`, for which the Ratio in test [1] is 42. Moreover, the inhibition constant (Ki) was 5.7 nM in test [2] and 239 nM in test [3].
Consider `Fc1ccc(C(OCCC2CCN(Cc3ccc4ccccc4c3)CC2)c2ccc(F)cc2)cc1`, for which the Ki in test [2] was determined as 0.7 nM; in test [3] it was 88 nM; in test [4] it was 227 nM; in test [5] it was 93 nM; in test [6] it was 7.2 nM.
With `COc1cccc(CN2CCC(CCOC(c3ccc(F)cc3)c3ccc(F)cc3)CC2)c1`, the Ratio in test [1] is 12. Also, the Ki in test [2] is 13.3 nM; in test [3], 161 nM.
For the compound `FC(F)(F)c1ccc(CN2CCC(CCOC(c3ccccc3)c3ccccc3)CC2)cc1`, the Ratio in test [1] came out at 648. The Ki in test [2] came to 3.5 nM; in test [3], 2270 nM.
As for `Fc1ccc(C(OCCC2CCN(Cc3ccccc3)CC2)c2ccc(F)cc2)cc1`, the Ratio in test [1] stood at 17. Further, the Ki in test [2] was 9.9 nM; in test [3], 171 nM.
For `N#Cc1ccc(CN2CCC(CCOC(c3ccc(F)cc3)c3ccc(F)cc3)CC2)cc1`, in that order: 505, 1.2 nM and 606 nM.
Turning to `Brc1ccc(CN2CCC(CCOC(c3ccccc3)c3ccccc3)CC2)cc1`, the Ratio in test [1] turned out to be 154. The Ki in test [2] is 6.4 nM; in test [3], 988 nM; in test [4], 1320 nM; in test [5], 534 nM; in test [6], 5.3 nM.
For the compound `Fc1ccc(C(OCCC2CCN(Cc3ccc(Br)cc3)CC2)c2ccc(F)cc2)cc1`, the Ratio in test [1] came to 181. Also, the Ki in test [2] was found to be 1.1 nM; in test [3], 199 nM.
Consider `Fc1ccc(C(OCCC2CCN(Cc3ccc(Cl)cc3)CC2)c2ccc(F)cc2)cc1`, for which, in test [1], the Ratio was found to be 198. In addition, the Ki stood at 1.2 nM in test [2] and 238 nM in test [3].
Consider `Clc1ccc(CN2CCC(CCOC(c3ccccc3)c3ccccc3)CC2)cc1`, for which the Ratio in test [1] worked out at 140. Moreover, the Ki in test [2] was 3.8 nM; in test [3], 531 nM.
For `Fc1ccc(CN2CCC(CCOC(c3ccccc3)c3ccccc3)CC2)cc1`, in that order: 177, 5.1 nM and 902 nM.
As for `Ic1ccc(CN2CCC(CCOC(c3ccccc3)c3ccccc3)CC2)cc1`, the Ratio in test [1] turned out to be 63; in test [7] it was 93; in test [8], 500. The Ki in test [2] is 7.2 nM; in test [3] it was 457 nM; in test [4], 2570 nM; in test [5], 479 nM; in test [6] it was 5.1 nM.
Take `O=[N+]([O-])c1ccc(CN2CCC(CCOC(c3ccccc3)c3ccccc3)CC2)cc1`: the Ratio in test [1] was determined as 859. In addition, the Ki in test [2] was 2.5 nM; in test [3], 2150 nM; in test [4], 3580 nM; in test [5], 208 nM; in test [6] it was 2.7 nM.
For `N#Cc1ccc(CN2CCC(CCOC(c3ccccc3)c3ccccc3)CC2)cc1`, in test [1], the Ratio turned out to be 390. Also, the Ki in test [2] worked out at 5.7 nM; in test [3], 2230 nM.
Turning to `O=[N+]([O-])c1ccc(CN2CCC(CCOC(c3ccc(F)cc3)c3ccc(F)cc3)CC2)cc1`, the Ratio in test [1] worked out at 323. Also, the Ki turned out to be 1.2 nM in test [2]; 387 nM in test [3]; 1560 nM in test [4]; 231 nM in test [5]; 6.9 nM in test [6].
Take `Fc1ccc(C(OCCC2CCN(Cc3ccc(I)cc3)CC2)c2ccc(F)cc2)cc1`: the Ratio in test [1] worked out at 98. For the same compound, the Ki in test [2] was determined as 2.1 nM; in test [3] it was 205 nM; in test [4], 1020 nM; in test [5] it was 546 nM; in test [6] it was 13.6 nM.
Turning to `Fc1ccc(CN2CCC(CCOC(c3ccc(F)cc3)c3ccc(F)cc3)CC2)cc1`, the Ratio in test [1] came to 107. The inhibitory constant (Ki) in test [2] was found to be 2.3 nM; in test [3], 245 nM; in test [4], 601 nM; in test [5], 639 nM; in test [6], 3.8 nM.
`Fc1ccc(C(OCCC2CCN(Cc3cccc4ccccc34)CC2)c2ccc(F)cc2)cc1`: in test [1], the Ratio came out at 23. Moreover, the inhibition constant Ki in test [2] worked out at 16 nM; in test [3] it was 370 nM.
Take `Fc1ccc(C(OCCC2CCN(Cc3ccc(C(F)(F)F)cc3)CC2)c2ccc(F)cc2)cc1`: the Ratio in test [1] was determined as 402. The Ki in test [2] stood at 1.1 nM; in test [3], 442 nM.
